In ChEMBL document CHEMBL3864131, “Development, synthesis and structure-activity-relationships of inhibitors of the macrophage infectivity potentiator (Mip) proteins of Legionella pneumophila and Burkholderia pseudomallei” (Bioorg Med Chem, 2016):

system: not listed separately; experiment: Stability of the compound in methanol/HEPES buffer at pH 7.8 at 40 degC for 24 hrs by HPLC analysis; type: physicochemical; details: read-out: Stability
In short: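 Compound dilutions incubated for 24 h in methanol with 10 mM HEPES buffer (pH 7.8) at 25 °C and 40 °C. HPLC analysis was done at 0 and 24 h to give the percentage of intact compound remaining.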

Structure (SMILES)	remaining at 24 h [%]
COc1cc(CCCOC(=O)[C@@H]2CCCCN2S(=O)(=O)Cc2ccccc2)cc(OC)c1OC	99
COCCOc1cc(OCCOC)cc(C(=O)OCCOC(=O)[C@@H]2CCCCN2S(=O)(=O)Cc2ccccc2)c1	85
C[C@@H](CNC(=O)c1cccnc1)OC(=O)[C@@H]1CCCCN1S(=O)(=O)Cc1ccccc1	> 95
O=C(OCCOc1cccnc1)[C@@H]1CCCCN1S(=O)(=O)Cc1ccccc1	> 95
O=C(OCCCc1cccnc1)[C@@H]1CCCCN1S(=O)(=O)Cc1ccccc1	99
O=C(OCCOC(=O)[C@@H]1CCCCN1S(=O)(=O)Cc1ccccc1)c1cccnc1	40
O=C(OCCCc1cccnc1)[C@@H]1CCCCN1S(=O)(=O)Cc1ccc(F)cc1	> 95
COCCOc1cc(OCCOC)cc(C(=O)NCCOC(=O)[C@@H]2CCCCN2S(=O)(=O)Cc2ccccc2)c1	> 95
CC(C)NC(=O)[C@@H]1CCCCN1S(=O)(=O)Cc1ccccc1	> 95
O=C(OCCO)C1CCCCN1S(=O)(=O)Cc1ccccc1 (racemic)	> 95
CC(C)OC(=O)C1CCCCN1S(=O)(=O)Cc1ccccc1 (racemic)	> 95

system: not listed separately; experiment: Stability in human plasma after 24 hrs by HPLC analysis; type: ADME, cell-free; details: not given
In short: (§1)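 Compound incubated in human plasma and sampled at 1, 4 and 24 h. The decrease in compound concentration was followed by HPLC.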

Structure (SMILES)	Stability [%]
O=C(NCCOC(=O)[C@@H]1CCCCN1S(=O)(=O)Cc1ccccc1)c1cccnc1	50

biological target: Outer membrane protein MIP (Legionella pneumophila, UniProt Q70YI1); experiment: not given; details: not given
Sequence (Q70YI1 21-233 limits assumed): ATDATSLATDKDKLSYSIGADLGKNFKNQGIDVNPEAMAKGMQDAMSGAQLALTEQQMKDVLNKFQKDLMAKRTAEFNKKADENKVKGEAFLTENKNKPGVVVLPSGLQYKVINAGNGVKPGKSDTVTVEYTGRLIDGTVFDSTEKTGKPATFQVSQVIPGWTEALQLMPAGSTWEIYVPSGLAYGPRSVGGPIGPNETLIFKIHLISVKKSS

Structure (SMILES)	IC50 [µM]
COc1cc(C(=O)NC[C@H](C)OC(=O)[C@@H]2CCCCN2S(=O)(=O)Cc2ccccc2)cc(OC)c1OC	2.2
COCCOc1cc(OCCOC)cc(C(=O)OCCOC(=O)[C@@H]2CCCCN2S(=O)(=O)Cc2ccccc2)c1	8.6
C[C@@H](CNC(=O)c1cccnc1)OC(=O)[C@@H]1CCCCN1S(=O)(=O)Cc1ccccc1	3.5
O=C(NCCOC(=O)[C@@H]1CCCCN1S(=O)(=O)Cc1ccccc1)c1cccnc1	11.4
O=C(OCCCc1cccnc1)[C@@H]1CCCCN1S(=O)(=O)Cc1cccc([N+](=O)[O-])c1	7.9
O=C(OCCOc1cccnc1)[C@@H]1CCCCN1S(=O)(=O)Cc1ccccc1	7.7
O=C(OCCCc1cccnc1)[C@@H]1CCCCN1S(=O)(=O)Cc1ccccc1	5.8
O=C(C(=O)N1CCCC[C@H]1C(=O)OCCCc1cccnc1)c1ccccc1	142
O=C(OCCOC(=O)[C@@H]1CCCCN1S(=O)(=O)Cc1ccccc1)c1cccnc1	2.6
O=C(OCCCc1cccnc1)[C@@H]1CCCCN1S(=O)(=O)Cc1ccc(F)cc1	5.7
O=C(OCCCc1cccnc1)[C@@H]1CCCCN1S(=O)(=O)Cc1ccc(Cl)cc1	2.4
COc1cc(C(=O)NCCOC(=O)[C@@H]2CCCCN2S(=O)(=O)Cc2ccccc2)ccc1O	3.2
COCCOc1cc(OCCOC)cc(C(=O)NCCOC(=O)[C@@H]2CCCCN2S(=O)(=O)Cc2ccccc2)c1	5.6
O=C(OCCCc1cccnc1)[C@@H]1CCCCN1S(=O)(=O)Cc1cccc(Cl)c1	7.5
CC(C)NC(=O)[C@@H]1CCCCN1S(=O)(=O)Cc1ccccc1	> 100
O=C(OCCCc1cccnc1)C1CCCCN1S(=O)(=O)Cc1ccccc1 (racemic)	10.7
O=C(OCCO)C1CCCCN1S(=O)(=O)Cc1ccccc1 (racemic)	94
O=C(OCCCc1cccnc1)C1CCCCN1S(=O)(=O)Cc1cccc([N+](=O)[O-])c1 (racemic)	8.7
Nc1cccc(CS(=O)(=O)N2CCCCC2C(=O)OCCCc2cccnc2)c1 (racemic)	> 100
O=C(OCCCc1cccnc1)C1CCCCN1C(=O)COc1ccc(Cl)cc1 (racemic)	89.3
O=C(OCCCc1cccnc1)C1CCCCN1S(=O)(=O)Cc1ccc([N+](=O)[O-])cc1 (racemic)	3.9
CC(C)OC(=O)C1CCCCN1S(=O)(=O)Cc1ccccc1 (racemic)	79.2
CC(C)Nc1ccc(CS(=O)(=O)N2CCCCC2C(=O)OCCCc2cccnc2)cc1 (racemic)	44.5
CC(C)Nc1cccc(CS(=O)(=O)N2CCCCC2C(=O)OCCCc2cccnc2)c1 (racemic)	41.5
Nc1ccc(CS(=O)(=O)N2CCCCC2C(=O)OCCCc2cccnc2)cc1 (racemic)	21.4
C[C@H](CNC(=O)c1cccnc1)OC(=O)[C@@H]1CCCCN1S(=O)(=O)Cc1ccccc1 (single isomer, unassigned)	11.5

system: not listed separately; experiment: in vitro; details: mouse, J774.1 cells

Structure (SMILES)	IC50 at 24 h [µM]
COc1cc(C(=O)NC[C@H](C)OC(=O)[C@@H]2CCCCN2S(=O)(=O)Cc2ccccc2)cc(OC)c1OC	> 100
COCCOc1cc(OCCOC)cc(C(=O)OCCOC(=O)[C@@H]2CCCCN2S(=O)(=O)Cc2ccccc2)c1	> 80
C[C@@H](CNC(=O)c1cccnc1)OC(=O)[C@@H]1CCCCN1S(=O)(=O)Cc1ccccc1	> 100
O=C(NCCOC(=O)[C@@H]1CCCCN1S(=O)(=O)Cc1ccccc1)c1cccnc1	> 100
O=C(OCCCc1cccnc1)[C@@H]1CCCCN1S(=O)(=O)Cc1cccc([N+](=O)[O-])c1	48.2
O=C(OCCOc1cccnc1)[C@@H]1CCCCN1S(=O)(=O)Cc1ccccc1	> 100
O=C(OCCCc1cccnc1)[C@@H]1CCCCN1S(=O)(=O)Cc1ccccc1	> 100
O=C(C(=O)N1CCCC[C@H]1C(=O)OCCCc1cccnc1)c1ccccc1	88.1
O=C(OCCOC(=O)[C@@H]1CCCCN1S(=O)(=O)Cc1ccccc1)c1cccnc1	> 100
O=C(OCCCc1cccnc1)[C@@H]1CCCCN1S(=O)(=O)Cc1ccc(F)cc1	> 100
O=C(OCCCc1cccnc1)[C@@H]1CCCCN1S(=O)(=O)Cc1ccc(Cl)cc1	33.6
COc1cc(C(=O)NCCOC(=O)[C@@H]2CCCCN2S(=O)(=O)Cc2ccccc2)ccc1O	> 100
COCCOc1cc(OCCOC)cc(C(=O)NCCOC(=O)[C@@H]2CCCCN2S(=O)(=O)Cc2ccccc2)c1	> 100
O=C(OCCCc1cccnc1)[C@@H]1CCCCN1S(=O)(=O)Cc1cccc(Cl)c1	43.3
CC(C)NC(=O)[C@@H]1CCCCN1S(=O)(=O)Cc1ccccc1	> 100
O=C(OCCCc1cccnc1)C1CCCCN1S(=O)(=O)Cc1ccccc1 (racemic)	> 100
O=C(OCCO)C1CCCCN1S(=O)(=O)Cc1ccccc1 (racemic)	> 100
O=C(OCCCc1cccnc1)C1CCCCN1S(=O)(=O)Cc1cccc([N+](=O)[O-])c1 (racemic)	46.7
Nc1cccc(CS(=O)(=O)N2CCCCC2C(=O)OCCCc2cccnc2)c1 (racemic)	62.3
O=C(OCCCc1cccnc1)C1CCCCN1C(=O)COc1ccc(Cl)cc1 (racemic)	50.9
O=C(OCCCc1cccnc1)C1CCCCN1S(=O)(=O)Cc1ccc([N+](=O)[O-])cc1 (racemic)	56.7
CC(C)OC(=O)C1CCCCN1S(=O)(=O)Cc1ccccc1 (racemic)	> 100
CC(C)Nc1ccc(CS(=O)(=O)N2CCCCC2C(=O)OCCCc2cccnc2)cc1 (racemic)	44.3
CC(C)Nc1cccc(CS(=O)(=O)N2CCCCC2C(=O)OCCCc2cccnc2)c1 (racemic)	57.4
Nc1ccc(CS(=O)(=O)N2CCCCC2C(=O)OCCCc2cccnc2)cc1 (racemic)	> 100
C[C@H](CNC(=O)c1cccnc1)OC(=O)[C@@H]1CCCCN1S(=O)(=O)Cc1ccccc1 (single isomer, unassigned)	> 100

system: not listed separately; experiment: Metabolic stability in mouse J774.1 cells at 37 degC after 1 hr by HPLC analysis; type: ADME, cell-based; details: read-out: Stability
In short: (§2)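 Compound incubated with J774.1 murine macrophages in RPMI medium at 37 °C, sampled at 0, 1 and 24 h, and the remaining compound quantified by HPLC.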

Structure (SMILES)	remaining at 1 h [%]
COCCOc1cc(OCCOC)cc(C(=O)OCCOC(=O)[C@@H]2CCCCN2S(=O)(=O)Cc2ccccc2)c1	98
C[C@@H](CNC(=O)c1cccnc1)OC(=O)[C@@H]1CCCCN1S(=O)(=O)Cc1ccccc1	95
O=C(NCCOC(=O)[C@@H]1CCCCN1S(=O)(=O)Cc1ccccc1)c1cccnc1	82
O=C(OCCOc1cccnc1)[C@@H]1CCCCN1S(=O)(=O)Cc1ccccc1	88
O=C(OCCOC(=O)[C@@H]1CCCCN1S(=O)(=O)Cc1ccccc1)c1cccnc1	82
O=C(OCCO)C1CCCCN1S(=O)(=O)Cc1ccccc1 (racemic)	95

system: not listed separately; experiment: Stability in human plasma after 4 hrs by HPLC analysis; type: ADME, cell-free; details: not given; in short: as §1

Structure (SMILES)	Stability [%]
O=C(NCCOC(=O)[C@@H]1CCCCN1S(=O)(=O)Cc1ccccc1)c1cccnc1	20

system: not listed separately; experiment: Stability in human plasma after 1 hr by HPLC analysis; type: ADME, cell-free; details: not given; in short: as §1

Structure (SMILES)	Stability [%]
O=C(NCCOC(=O)[C@@H]1CCCCN1S(=O)(=O)Cc1ccccc1)c1cccnc1	5

system: not listed separately; experiment: Metabolic stability in mouse J774.1 cells at 37 degC after 24 hrs by HPLC analysis; type: ADME, cell-based; details: read-out: Stability; in short: as §2

Structure (SMILES)	remaining at 24 h [%]
COCCOc1cc(OCCOC)cc(C(=O)OCCOC(=O)[C@@H]2CCCCN2S(=O)(=O)Cc2ccccc2)c1	59
C[C@@H](CNC(=O)c1cccnc1)OC(=O)[C@@H]1CCCCN1S(=O)(=O)Cc1ccccc1	97
O=C(NCCOC(=O)[C@@H]1CCCCN1S(=O)(=O)Cc1ccccc1)c1cccnc1	81
O=C(OCCOc1cccnc1)[C@@H]1CCCCN1S(=O)(=O)Cc1ccccc1	77
O=C(OCCOC(=O)[C@@H]1CCCCN1S(=O)(=O)Cc1ccccc1)c1cccnc1	50
O=C(OCCO)C1CCCCN1S(=O)(=O)Cc1ccccc1 (racemic)	86
